According to ChEMBL document CHEMBL4725346, “Syntheses and Evaluation of New Bisacridine Derivatives for Dual Binding of G-Quadruplex and i-Motif in Regulating Oncogene c-myc Expression” (J Med Chem, 2020):
Active and inactive are the calls of the source. No cut-off for these calls is given here.

Experiments:
[1] = test system: SiHa; assay: Induction of cell cycle arrest in human SiHa cells assessed as accumulation of cells at G0/G1 phase at 0.60 uM after 24 hrs by propidium iodide staining based flow cytometry (reference value: 42.28%); type: functional; conditions: dose 0.6 µM
[2] = test system: Quadruplex DNA; assay: Binding affinity to 5'-biotin labeled c-myc promoter G-quadruplex DNA Pu27 (unknown origin) by UV titration method; type: nucleic-acid assay
[3] = test system: Quadruplex DNA; assay: Binding affinity to c-myc promoter G-quadruplex/i-motif in human Raji cells assessed as reduction in c-myc mRNA transcription incubated for 24 hrs; type: cell-based; conditions: dose microM 0.16-2.5, time 24.0 hrs
[4] = Binding affinity to c-myc promoter i-motif DNA Py33 (unknown origin) at 20 uM by isothermal titration calorimetry
Outline: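 ITC at 20 °C on degassed solutions. Cell held preformed DNA ([…]). Syringe held ligand in the same buffer (50 μM for Pu27, 20 μM for Py33). 28 injections of 10 μL at 4 min intervals. Heats of dilution from ligand-into-buffer runs subtracted before model fitting.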

[5] = test system: Raji; assay: Induction of apoptosis in human Raji cells at 0.6 to 2.4 uM after 24 hrs by propidium iodide staining based flow cytometry; type: functional, cell-based; conditions: dose microM 0.6-2.4, time 24.0 hrs
[6] = test system: SiHa; assay: Induction of apoptosis in human SiHa cells assessed as late apoptotic cells at 0.6 uM after 24 hrs by annexin V/FITC-propidium iodide staining-based flow cytometric method ( Rvb = 0.4%); type: functional
[7] = Toxicity in BALB/c nude mouse xenografted with human SiHa cells assessed as effect on heart weight at 15 mg/kg, ip administered once per 2 days for 18 days; type: organism-based; conditions: in vivo, 432 h, time 18 day
Outline: (§1)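 SiHa tumour fragments passaged from donor mice implanted in the underarm of female BALB/c nude mice (six per group). Compound given at 15 mg/kg ip once every two days for 18 days, with saline and cisplatin 0.2 mg/kg control groups. Body weight recorded every two days; at day 18 mice were sacrificed and organs weighed.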

[8] = test system: A-375; assay: Antiproliferative activity against human A-375 cells after 48 hrs by MTT assay; type: functional, cell-based; conditions: A-375, 48 h
Outline: (§2)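 Cells seeded at 5.0×10^3 per well, pre-incubated 12 h at 37 °C, 5% CO2, then exposed to compounds for 48 h; DMSO-only control. MTT (2.5 mg/mL) added for 4 h, formazan dissolved in DMSO, absorbance at 570 nm. Each dose tested in triplicate; IC50 from percentage survival relative to negative control.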

[9] = test system: SiHa; assay: Induction of apoptosis in human SiHa cells assessed as early apoptotic cells at 1.2 uM after 24 hrs by annexin V/FITC-propidium iodide staining-based flow cytometric method ( Rvb = 0.3%); type: functional
[10] = test system: SiHa; assay: Antitumor activity against human SiHa cells xenografted in BALB/c nude mouse assessed as reduction in tumor weight at 15 mg/kg, ip administered once per 2 days for 18 days relative to control; type: functional; parameters: scale not given: the % may be the effect or the level left; conditions: time 18 day
Outline: (§3)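 SiHa tumor fragments from donor xenografts (grown to about 1,000 mm³) implanted in the underarm of female BALB/c nude mice; six per group. Dosed ip once every two days for 18 days, saline as negative control, cisplatin 0.2 mg/kg as positive control. Tumor volume = length × width²/2. Tumors weighed at sacrifice.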

[11] = test system: Huh-7; assay: Antiproliferative activity against human Huh-7 cells after 48 hrs by MTT assay; type: functional, cell-based; conditions: Huh-7, 48 h; outline: as §2
[12] = test system: Quadruplex DNA; assay: Binding affinity to c-myc wild-type promoter G-quadruplex/i-motif (unknown origin) expressed in human SiHa cells assessed as reduction in c-myc transcription by measuring decrease in ratio of renilla/firefly luciferase activity after 48 hrs by dual-luciferase reporter assay; type: cell-based; conditions: dose microM 0.025-0.1, time 48.0 hrs
Outline: (§4)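 SiHa cells transfected with 200 ng psiCHECK2 plasmid carrying wild-type, mutant or deleted c-myc promoter. Compounds added 8 h after transfection, then incubated 48 h at 37 °C. Cells washed with ice-cold PBS; Renilla/firefly activity ratio read by dual-luciferase assay.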

[13] = test system: SiHa; assay: Induction of cell cycle arrest in human SiHa cells assessed as accumulation of cells at S phase at 0.30 uM after 24 hrs by propidium iodide staining based flow cytometry (reference value: 17.74%); type: functional; conditions: dose 0.3 µM
[14] = test system: Quadruplex DNA; assay: Binding affinity to c-myc wild-type promoter G-quadruplex/i-motif (unknown origin) expressed in human SiHa cells assessed as reduction in c-myc transcription by measuring decrease in ratio of renilla/firefly luciferase activity at 1/3 IC50 after 48 hrs by dual-luciferase reporter assay; type: cell-based; outline: as §4
[15] = test system: SiHa; assay: Antitumor activity against human SiHa cells xenografted in BALB/c nude mouse assessed as reduction in tumor volume at 15 mg/kg, ip administered once per 2 days for 18 days (reference value: 750 mm3); type: functional; conditions: time 18 day; outline: as §3
[16] = test system: Raji; assay: Induction of cell cycle arrest in human Raji cells assessed as accumulation of cells at G2/M phase at 0.15 to 0.6 uM after 24 hrs by propidium iodide staining based flow cytometry; type: functional; conditions: dose microM 0.15-0.6, time 24.0 hrs
[17] = test system: SiHa; assay: Induction of cell cycle arrest in human SiHa cells assessed as accumulation of cells at G2/M phase at 0.30 uM after 24 hrs by propidium iodide staining based flow cytometry (reference value: 29.71%); type: functional; conditions: dose 0.3 µM
[18] = test system: Quadruplex DNA; assay: Stabilization of c-myc promoter G-quadruplex DNA Pu27 (unknown origin) assessed as effect on melting temperature at 5 uM by CD spectroscopy; type: nucleic-acid assay
Outline: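 CD melting: Pu27 diluted to 1 µM in 10 mM Tris-HCl, 5 mM KCl, pH 7.4, with or without ligand. Annealed at 95 °C for 5 min, slowly cooled, then heated at 1 °C/min while monitoring 260 nm. Tm obtained by curve fitting.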

[19] = molecular target: Quadruplex DNA; assay: Binding affinity to 5'-biotin labeled c-myc promoter G-quadruplex DNA Pu27 (unknown origin) by surface plasmon resonance method; type: nucleic-acid assay
Outline: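 SPR: 5'-biotin DNA diluted to 1 μM and captured (1000 RU) on a sensor chip, with a blank cell as reference. Running buffers: Py33 in 20 mM MES pH 5.8, 100 mM KCl, 0.05% Tween-20; Pu27 and duplex in 50 mM Tris-HCl pH 7.4, 100 mM KCl. Six ligand concentrations serially diluted from DMSO stock. Association 260 s, dissociation 300 s at 25 °C; NaOH regeneration; blank sensorgrams subtracted.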

[20] = Stabilization of c-myc promoter i-motif DNA Py33 (unknown origin) assessed as decrease in positive peak intensity at pH 5.5 measured at 288 nanometer by CD spectroscopy
Outline: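 Py33 at 1 µM in 1× BPES pH 5.5 (pH 6.8 random-coil reference), with or without ligand. Annealed at 95 °C for 5 min, cooled, kept at 4 °C overnight. CD spectra in a 4 mm cuvette over 230–350 nm, three scans averaged, buffer-corrected; peaks followed at 288 and 260 nm.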

[21] = Toxicity in BALB/c nude mouse xenografted with human SiHa cells assessed as effect on kidney weight at 15 mg/kg, ip administered once per 2 days for 18 days; type: organism-based; conditions: in vivo, 432 h, time 18 day; outline: as §1
[22] = test system: U2OS; assay: Antiproliferative activity against human U2OS cells after 48 hrs by MTT assay; type: functional, cell-based; outline: as §2

Activity [2]: Active
Kd [4]: 650 nM
IC50 [8]: 280 nM
IC50 [11]: 160 nM
Activity [18]: Active
Kd [19]: 7700 nM
Activity [20]: Active
IC50 [22]: 310 nM
SMILES: Cc1ccc2nc3ccc(C)cc3c(NCCCNCCNCCCNc3c4cc(C)ccc4nc4ccc(C)cc34)c2c1
Activity [1]: 16.87%
Activity [3]: Dose-dependent effect
Activity [5]: Active
Activity [6]: 3.8%
Activity [7]: Non-Toxic
Activity [9]: 43.2%
Activity [10]: 41.6%
Activity [12]: Dose-dependent effect
Activity [13]: 15.22%
Activity [14]: Active
Activity [15]: 450 mm3
Activity [16]: Active
Activity [17]: 42.47%
Activity [21]: Non-Toxic
